Measured values of several laboratories.
Each line is one published result; the experiments were not run side by side.
ADRA1A: Alpha-1A adrenergic receptor (ADRA1A, Homo sapiens, UniProt P35348)
MAP3K7: Mitogen-activated protein kinase kinase kinase 7 (MAP3K7, Homo sapiens, UniProt O43318)
MAL12: Alpha-glucosidase MAL12 (MAL12, Saccharomyces cerevisiae S288c, UniProt P53341)

Nc1ncnc2c1ncn2[C@@H]1O[C@H](COP(=O)(O)OP(=O)(O)OP(=O)(O)O)[C@@H](O)[C@H]1O
Km (Hexokinase HKDC1 (Homo sapiens, UniProt Q2TB90); enzyme activity, substrate; pH 8): 410 µM

COc1cc2c3c(c1OC)-c1c(OC)ccc(O)c1CC3N(C)CC2 (stereo not shown)
inhibition (ADRA1A; ligand displacement, radioligand; 10 µM): 9%

C#Cc1cnc(Nc2ccnc(CO)c2)nc1Nc1ccccc1S(C)(=O)=NC#N (stereo not shown)
remaining activity (MAP3K7; enzyme activity, inhibitor; 1 µM): 78.9%

O=c1cc(-c2ccc(O)c(O)c2)oc2cc(O)cc(O)c12
inhibition (MAL12; enzyme activity, inhibitor, absorbance; 50 µM): 34.4%

COc1cc2c3c(c1OC)-c1c(OC)ccc(NC(C)=O)c1CC3N(C)CC2 (stereo not shown)
inhibition (ADRA1A; ligand displacement, radioligand; 10 µM): 10%

O=c1c(O)c(-c2ccc(O)cc2)oc2cc(O)cc(O)c12
inhibition (MAL12; enzyme activity, inhibitor, absorbance; 50 µM): 39.8%

C1=C/COCc2cc(ccc2OCCN2CCCC2)Nc2nccc(n2)-c2cccc(c2)COC/1
remaining binding (Mitotic checkpoint serine/threonine-protein kinase BUB1 (BUB1, Homo sapiens, UniProt O43683); binding; 0.1 µM): 91%

CC(=O)ON=C1C=CC(=C(C#N)c2ccccc2)C=C1
activity vs control (Glycogen synthase kinase 3 (Plasmodium falciparum, UniProt O77344); enzyme activity, inhibitor, ADP detection; 20 µM): 89%

O=C1C[C@@H](c2ccc(O)cc2)Oc2cc(O)cc(O)c21
inhibition (MAL12; enzyme activity, inhibitor, absorbance; 50 µM): 26.5%

CNC(=O)c1ccccc1Nc1nc(Nc2ccc(CO)cc2)ncc1Cl
remaining activity (MAP3K7; enzyme activity, inhibitor; 1 µM): 42.9%

CCCCC(=O)Nc1ccc(-c2ccc3ncn(CCC)c(=O)c3c2)cn1
remaining binding (Wee1-like protein kinase 2 (WEE2, Homo sapiens, UniProt P0C1S8); binding, competition with immobilised ligand; 0.5 µM): 100%

O=c1cc(-c2ccc(O)c(O)c2)oc2c(Br)c(O)c(Br)c(O)c12
inhibition (MAL12; enzyme activity, inhibitor, absorbance; 50 µM): 95.1%

CNC(=O)c1ccccc1Nc1nc(Nc2ccc(CO)nc2)ncc1Cl
remaining activity (MAP3K7; enzyme activity, inhibitor; 1 µM): 64.9%
